Results on 4 compounds are retold here after ChEMBL document CHEMBL1124429, “Heterocyclic analogues of benzamide antiarrhythmic agents” (J Med Chem, 1989).

The species entered for data set [1] is Canis familiaris. The data set is described as follows: Maximum percent change in repolarization at 100 uM concentration on Canine Purkinje fibers. It is filed as functional, Canis lupus familiaris, Purkinje fiber. Put shortly:
(§1)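 Isolated canine Purkinje fibers were superfused with physiological saline gassed with 95% O2/5% CO2 (pH 7.35–7.40) at 36 ± 0.5 °C. Paced at 1.0 Hz with 2-ms pulses at twice diastolic threshold. After up to 1 h stabilization, compounds were tested over 10^-8 to 10^-3 M, 30 min per concentration, one compound per fiber, with vehicle controls. Intracellular microelectrodes (3 M KCl) recorded Vmax and APD95; maximum percent change from control is reported with its concentration.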

The species named for data set [2] is Canis familiaris. As to the kind of experiment: Percent change from control in the functional refractory period (FRP) at 10 uM conc. on Canine ventricular muscle fibre. More on the design: species or system Canis lupus familiaris, Muscle tissue. Put shortly:
(§2)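 Canine right ventricular papillary muscle strips were superfused at 36 ± 0.5 °C with saline gassed with 95% O2/5% CO2. Diastolic threshold was found with 2-ms stimuli at 4000 ms cycle length, then pacing at 4× threshold for 60 min equilibration. FRP was measured at 1000 ms cycle length by S1-S2 premature stimulus after every tenth S1. Conduction time came from a bipolar electrogram. Various compound concentrations were tested, one compound per strip, with vehicle controls. Percent change from control was taken at 10 µM, or the maximum change with its concentration; for N ≥ 3, mean with range.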

For data set [3], the species on record is Cavia porcellus. The data set is described as follows: Concentration of compound which gives a 20% decrease in contractile force was tested on papillary muscle of guinea pig, activity was expressed as EC-20. It is filed as functional. The conditions noted are these: Muscle tissue. In short, it runs like this:
(§3)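 Contractile force measured in an isolated cardiac muscle preparation. Value is the concentration giving a 20% decrease in force of contraction. NR marks that this decrease was not reached. Values come from individual experiments; for N ≥ 3, the mean is given with the range.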

The species entered for data set [4] is Canis familiaris. As to the kind of experiment: Maximum percent change in functional refractory period (FRP) at 100 uM on Canine ventricular muscle fibre. Also on record: species or system Canis lupus familiaris, Muscle tissue. In short, it runs like this:
as §2

For data set [5], the species on record is Canis familiaris. The data set is described as follows: Percent change from control in conduction time (CT) at 10 uM concentration tested on Canine ventricular muscle fibre.; M is minimal(<10% change in CT). It is filed as functional. As to conditions: Canis lupus familiaris, Muscle tissue. Put shortly: as §2
For data set [6], the species on record is Canis familiaris. The data set is described as follows: Maximum Percent change from control in the rate of rise of phase 0 of the action potential at 100 uM concentration on Canine Purkinje fibers. The conditions noted are these: dog, in vitro.
The species entered for data set [7] is Canis familiaris. The data set is described as follows: Percent change from control in the rate of rise of phase 0 of the action potential at 10 uM concentration on Canine Purkinje fibers. Also on record: species or system Canis lupus familiaris, Purkinje fiber. The conditions noted are these: dog.
For data set [8], the species on record is Canis familiaris. As to the kind of experiment: Percent change in repolarization at 10 Purkinje fibers. It is filed as functional, Canis lupus familiaris, Purkinje fiber. In short, it runs like this:
(§4)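 Canine Purkinje fibers were held in oxygenated (95% O2–5% CO2) physiological saline, pH 7.35–7.40, at 36 ± 0.5 °C and paced at 1.0 Hz with 2-ms pulses at twice diastolic threshold. Intracellular microelectrodes (3 M KCl) recorded Vmax and APD95 simultaneously. After up to 1 h of stabilization, compounds were tested from 10^-8 to 10^-3 M with 30 min per concentration. One compound per fiber, with vehicle controls. For N ≥ 3, values are the mean with the range.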

Data set [9] is filed under the species Canis familiaris. As to the kind of experiment: Maximum percent change in conduction time (CT) at 100 uM concentration tested on Canine ventricular muscle fibre. It is filed as functional, Canis lupus familiaris, Muscle tissue. In short, it runs like this:
as §2

The species entered for data set [10] is Canis familiaris. The data set is described as follows: Percent change in repolarization at 10 Purkinje fibers.; value ranges from -23-17. It is filed as functional, Canis lupus familiaris, Purkinje fiber. Put shortly:
as §4

A short description of data set [11]: Maximum Percent change from control in the rate of rise of phase 0 of the action potential at 30 uM concentration on Canine Purkinje fibers; CB is conduction block. It is filed as functional, tissue-based. The conditions noted are these: Purkinje fiber. Put shortly: as §1
The species entered for data set [12] is Canis familiaris. As to the kind of experiment: Maximum Percent change from control in the rate of rise of phase 0 of the action potential at 30 uM concentration on Canine Purkinje fibers. As to conditions: dog, in vitro. More on the design: species or system Canis lupus familiaris, Purkinje fiber. Put shortly:
as §1

The species entered for data set [13] is Canis familiaris. As to the kind of experiment: Maximum Percent change from control in the rate of rise of phase 0 of the action potential at 10 uM concentration on Canine Purkinje fibers. As to conditions: dog, in vitro. It is filed as functional, Canis lupus familiaris, Purkinje fiber. Put shortly: as §1
Data set [14] is filed under the species Canis familiaris. As to the kind of experiment: Maximum percent change in repolarization at 30 uM concentration on Canine Purkinje fibers. It is filed as functional, Canis lupus familiaris, Purkinje fiber. Put shortly: as §1
Data set [15] is filed under the species Canis familiaris. As to the kind of experiment: Maximum percent change in repolarization at 10 uM concentration on Canine Purkinje fibers. It is filed as functional, Canis lupus familiaris, Purkinje fiber. In short, it runs like this: as §1
Data set [16] is filed under the species Canis familiaris. The data set is described as follows: Percent change from control in conduction time (CT) at 10 uM concentration tested on Canine ventricular muscle fibre. It is filed as functional, Canis lupus familiaris, Muscle tissue. Put shortly:
as §2

The species named for data set [17] is Canis familiaris. The data set is described as follows: Maximum percent change in conduction time (CT) at 1 uM concentration tested on Canine ventricular muscle fibre. It is filed as functional, Canis lupus familiaris, Muscle tissue. Put shortly:
as §2

For data set [18], the species on record is Canis familiaris. The data set is described as follows: Percent change in repolarization at 10 Purkinje fibers; value ranges from 3-4. It is filed as functional, Canis lupus familiaris, Purkinje fiber. Put shortly:
as §4

The species named for data set [19] is Canis familiaris. As to the kind of experiment: Percent change from control in the rate of rise of phase 0 of the action potential at 10 uM concentration on Canine Purkinje fibers.; value ranges from -36.0-1.0. More on the design: species or system Canis lupus familiaris, Purkinje fiber. As to conditions: dog, in vitro.
The species named for data set [20] is Canis familiaris. As to the kind of experiment: Maximum percent change in repolarization at 0.1 uM concentration on Canine Purkinje fibers. It is filed as functional, Canis lupus familiaris, Purkinje fiber. In short, it runs like this: as §1
The species named for data set [21] is Cavia porcellus. The data set is described as follows: Concentration of compound which gives a 20% decrease in contractile force was tested from individual experiment on papillary muscle of guinea pig, activity was expressed as EC-20.; NR is not reached. It is filed as functional. As to conditions: Muscle tissue. Put shortly:
as §3

Data set [22] is filed under the species Canis familiaris. As to the kind of experiment: Maximum percent change in repolarization at 1 uM concentration on Canine Purkinje fibers. It is filed as functional, Canis lupus familiaris, Purkinje fiber. Put shortly:
as §1

Data set [23] is filed under the species Canis familiaris. The data set is described as follows: Percent change in functional refractory period (FRP) at 10 uM on Canine ventricular muscle fibre. Also on record: species or system Canis lupus familiaris, Muscle tissue.
For data set [24], the species on record is Canis familiaris. The data set is described as follows: Maximum Percent change from control in the rate of rise of phase 0 of the action potential at 100 uM concentration on Canine Purkinje fibers. It is filed as […], Canis lupus familiaris, Purkinje fiber. The conditions noted are these: dog, in vitro. In short, it runs like this: as §1
Data set [25] is filed under the species Canis familiaris. The data set is described as follows: Maximum percent change in functional refractory period(FRP) of compound (30 uM) was tested on Canine ventricular muscle fibre. More on the design: species or system Canis lupus familiaris, Muscle tissue. Put shortly:
as §2

For data set [26], the species on record is Canis familiaris. As to the kind of experiment: Maximum percent change in conduction time (CT) at 10 uM concentration tested on Canine ventricular muscle fibre. It is filed as functional, Canis lupus familiaris, Muscle tissue. Put shortly:
as §2

Active and inactive are the calls of the source.

The EC20 is the point of the concentration-response curve where the effect stands at 20%. In the case of `CCN(CC)CCNC(=O)c1cc(Cl)c(N)cc1OC` [METOCLOPRAMIDE], the APD95 in the data set filed under Canis familiaris [1] is -17%; in the data set listed under Canis familiaris [8], 1%. In addition, the FRP is reported as 17% in the data set filed under Canis familiaris [2] and 33% in the data set filed under Canis familiaris [4]. The compound further had an EC20 in the data set listed under Cavia porcellus [3] of 10 µM. The CT entry in the data set filed under Canis familiaris [5] was “inactive”. Moreover, the Vmax in the data set filed under Canis familiaris [6] is on record as -25%; in the data set listed under Canis familiaris [7] (in vitro) it was -3%. The CT in the data set filed under Canis familiaris [9] was 17%.
As for `CCN(CC)CCNC(=O)c1cc2cccc(OCc3ccccc3)c2[nH]1`, the FRP in the data set listed under Canis familiaris [2] came to 2%; in the data set listed under Canis familiaris [4], 10%. The compound also came in with an EC20 in the data set listed under Cavia porcellus [3] of 6 µM. For the same compound, the results for the APD95 in the data set filed under Canis familiaris [10], in the data set listed under Canis familiaris [14] and in the data set filed under Canis familiaris [15] were -7%, -25% and 17%, respectively. The Vmax result is listed as “Conduction block” in [11], -66% in the data set listed under Canis familiaris [12], -37.7% in the data set filed under Canis familiaris [7] (in vitro) and -30% in the data set filed under Canis familiaris [13]. Further, the CT is listed as -13% in the data set filed under Canis familiaris [16] and 4% in the data set filed under Canis familiaris [9].
In the case of `CCN(CC)CCCNC(=O)c1c(C)[nH]c(C)c1C`, the CT in the data set filed under Canis familiaris [17] is given as -3%; in the data set filed under Canis familiaris [5], “Minimal”. The APD95 in the data set listed under Canis familiaris [18] is 3.7%; in the data set listed under Canis familiaris [20], 5%; in the data set listed under Canis familiaris [15], 4%; in the data set listed under Canis familiaris [22], 6%. The FRP in the data set filed under Canis familiaris [4] amounted to 16%; in the data set listed under Canis familiaris [23], 4%. Besides, the Vmax in the data set filed under Canis familiaris [19] is -13%; in the data set listed under Canis familiaris [12] it was -14%; in the data set listed under Canis familiaris [24], -37%. In the data set listed under Cavia porcellus [21], the EC20 entry is given as “Not reached”.
With `CCN(CC)CCNC(=O)c1c(C)[nH]c(C)c1C`, the results for the APD95 in the data set filed under Canis familiaris [1] and in the data set listed under Canis familiaris [8] were -5% and 2%, respectively. Further, the FRP in the data set listed under Canis familiaris [2] is 1%; in the data set filed under Canis familiaris [25], 6%. The compound also returned an EC20 in the data set filed under Cavia porcellus [3] of 30 µM. The results for the CT entry in the data set filed under Canis familiaris [5] and in the data set listed under Canis familiaris [26] were “Minimal” and -8%, respectively. For the same compound, the values for the Vmax in the data set listed under Canis familiaris [7] (in vivo) and in the data set filed under Canis familiaris [24] were -18% and -45%, respectively.
